Test results taken from ChEMBL document CHEMBL4118255, “Synthesis and antibacterial evaluation of novel 11-O-aralkylcarbamoyl-3-O-descladinosylclarithromycin derivatives” (2018).
Converted amounts (≈) assume the structure as drawn.

Key:
Assay type in all cases: functional
Streptococcus pneumoniae [1] = assay: Antibacterial activity against erythromycin-resistant Streptococcus pneumoniae AB11 harboring ermB and mefA genes after 24 hrs by tube-dilution method; conditions: AB11, 24 h
How it was run: (§1)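 MIC determined by the NCCLS-recommended standard broth microdilution method against erythromycin-resistant S. pneumoniae strains (A22072 mef, B1 erm, AB11 erm plus mef) and methicillin-resistant S. aureus ATCC43300.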

Escherichia coli = assay: Antibacterial activity against penicillin-susceptible Escherichia coli ATCC 25922 incubated for 24 hrs by […]; conditions: ATCC 25922, 24 h
Streptococcus pyogenes [2] = assay: Potency index, ratio of clarithromycin MIC to compound MIC for erythromycin-resistant Streptococcus pyogenes R1
Bacillus subtilis = assay: Antibacterial activity against erythromycin-susceptible Bacillus subtilis ATCC 9372 after 24 hrs by tube-dilution method; conditions: ATCC 9372, 24 h
How it was run: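 MIC by standard NCCLS broth microdilution. Reference macrolides clarithromycin and azithromycin run alongside.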

Streptococcus pneumoniae [3] = assay: Antibacterial activity against erythromycin-resistant Streptococcus pneumoniae A22072 harboring mefA gene after 24 hrs by […]; conditions: A22072, 24 h
Staphylococcus aureus [4] = assay: Antibacterial activity against erythromycin-susceptible Staphylococcus aureus ATCC 25923 after 24 hrs by […]; conditions: ATCC 25923, 24 h
Streptococcus pyogenes [5] = assay: Potency index, ratio of azithromycin MIC to compound MIC for erythromycin-resistant Streptococcus pyogenes R1
Streptococcus pneumoniae [6] = assay: Antibacterial activity against erythromycin-resistant Streptococcus pneumoniae B1 harboring ermB gene after 24 hrs by tube-dilution method; conditions: B1, 24 h; how it was run: as §1
Streptococcus pyogenes [7] = assay: Antibacterial activity against erythromycin-susceptible Streptococcus pyogenes after 24 hrs […]
Pseudomonas aeruginosa = assay: Antibacterial activity against penicillin-susceptible Pseudomonas aeruginosa ATCC 27853 incubated for 24 hrs by […]; conditions: ATCC 27853, 24 h
Streptococcus pyogenes [8] = assay: Antibacterial activity against erythromycin-resistant Streptococcus pyogenes R1 after 24 hrs by tube-dilution method; conditions: R1, 24 h
Staphylococcus aureus [9] = assay: Antibacterial activity against methicillin-resistant Staphylococcus aureus ATCC 43300 after 24 hrs by tube-dilution method; conditions: ATCC 43300, 24 h; how it was run: as §1
Streptococcus pneumoniae [10] = assay: Potency index, ratio of clarithromycin MIC to compound MIC for erythromycin-resistant Streptococcus pneumoniae A22072 harboring mefA gene
Streptococcus pneumoniae [11] = assay: Potency index, ratio of clarithromycin MIC to compound MIC for erythromycin-resistant Streptococcus pneumoniae AB11 harboring ermB and mefA gene
Streptococcus pneumoniae [12] = assay: Potency index, ratio of azithromycin MIC to compound MIC for erythromycin-resistant Streptococcus pneumoniae A22072 harboring mefA gene
Streptococcus pneumoniae [13] = assay: Potency index, ratio of azithromycin MIC to compound MIC for erythromycin-resistant Streptococcus pneumoniae AB11 harboring ermB and mefA gene
Streptococcus pneumoniae [14] = assay: Potency index, ratio of azithromycin MIC to compound MIC for erythromycin-resistant Streptococcus pneumoniae B1 harboring ermB gene
Staphylococcus aureus [15] = assay: Potency index, ratio of azithromycin MIC to compound MIC for methicillin-resistant Staphylococcus aureus ATCC 43300
Streptococcus pneumoniae [16] = assay: Potency index, ratio of clarithromycin MIC to compound MIC for erythromycin-resistant Streptococcus pneumoniae B1 harboring ermB gene
Staphylococcus aureus [17] = assay: Potency index, ratio of clarithromycin MIC to compound MIC for methicillin-resistant Staphylococcus aureus ATCC 43300

SMILES	MIC (Streptococcus pneumoniae [1]) [µg/mL]	MIC (Escherichia coli) [µg/mL]	Ratio (Streptococcus pyogenes [2])	MIC (Bacillus subtilis) [µg/mL]	MIC (Streptococcus pneumoniae [3]) [µg/mL]	MIC (Staphylococcus aureus [4]) [µg/mL]	Ratio (Streptococcus pyogenes [5])	MIC (Streptococcus pneumoniae [6]) [µg/mL]	MIC (Streptococcus pyogenes [7]) [µg/mL]	MIC (Pseudomonas aeruginosa) [µg/mL]	MIC (Streptococcus pyogenes [8]) [µg/mL]	MIC (Staphylococcus aureus [9]) [µg/mL]	Ratio (Streptococcus pneumoniae [10])	Ratio (Streptococcus pneumoniae [11])	Ratio (Streptococcus pneumoniae [12])	Ratio (Streptococcus pneumoniae [13])	Ratio (Streptococcus pneumoniae [14])	Ratio (Staphylococcus aureus [15])	Ratio (Streptococcus pneumoniae [16])	Ratio (Staphylococcus aureus [17])
CC[C@H]1OC(=O)[C@H](C)[C@@H](OC(=O)Cc2cccnc2)[C@H](C)[C@@H](O[C@@H]2O[C@H](C)C[C@H](N(C)C)[C@H]2O)[C@](C)(OC)C[C@@H](C)C(=O)[C@H](C)[C@@H](OC(=O)NCCNC(=O)c2ccc(C3CCCCC3)cc2)[C@]1(C)O	32 (≈ 32.6 µM)	128 (≈ 130 µM)	4	4 (≈ 4.08 µM)	1 (≈ 1.02 µM)	2 (≈ 2.04 µM)	4	64 (≈ 65.2 µM)	0.5 (≈ 0.51 µM)	128 (≈ 130 µM)	32 (≈ 32.6 µM)	32 (≈ 32.6 µM)	–	–	–	–	–	–	–	–
CC[C@H]1OC(=O)[C@H](C)[C@@H](OC(=O)Cc2cccnc2)[C@H](C)[C@@H](O[C@@H]2O[C@H](C)C[C@H](N(C)C)[C@H]2O)[C@](C)(OC)C[C@@H](C)C(=O)[C@H](C)[C@@H](OC(=O)NCCNC(=O)c2cc([N+](=O)[O-])cc([N+](=O)[O-])c2)[C@]1(C)O	4 (≈ 4.04 µM)	64 (≈ 64.7 µM)	–	1 (≈ 1.01 µM)	0.5 (≈ 0.506 µM)	1 (≈ 1.01 µM)	–	32 (≈ 32.4 µM)	0.015 (≈ 0.0152 µM)	64 (≈ 64.7 µM)	128 (≈ 129 µM)	64 (≈ 64.7 µM)	4	32	8	32	–	–	–	–
CC[C@H]1OC(=O)[C@H](C)[C@@H](OC(=O)Cc2cccnc2)[C@H](C)[C@@H](O[C@@H]2O[C@H](C)C[C@H](N(C)C)[C@H]2O)[C@](C)(OC)C[C@@H](C)C(=O)[C@H](C)[C@@H](OC(=O)NCCNC(=O)c2ccc([N+](=O)[O-])cc2N)[C@]1(C)O	4 (≈ 4.17 µM)	64 (≈ 66.7 µM)	–	1 (≈ 1.04 µM)	0.25 (≈ 0.261 µM)	1 (≈ 1.04 µM)	–	16 (≈ 16.7 µM)	0.03 (≈ 0.0313 µM)	64 (≈ 66.7 µM)	128 (≈ 133 µM)	64 (≈ 66.7 µM)	8	32	16	32	8	4	8	4
CC[C@H]1OC(=O)[C@H](C)[C@@H](OC(=O)Cc2cccnc2)[C@H](C)[C@@H](O[C@@H]2O[C@H](C)C[C@H](N(C)C)[C@H]2O)[C@](C)(OC)C[C@@H](C)C(=O)[C@H](C)[C@@H](OC(=O)NCCNC(=O)C#Cc2cccc3ccccc23)[C@]1(C)O	16 (≈ 16.4 µM)	> 128	4	2 (≈ 2.06 µM)	1 (≈ 1.03 µM)	4 (≈ 4.11 µM)	4	32 (≈ 32.9 µM)	0.125 (≈ 0.128 µM)	> 128	32 (≈ 32.9 µM)	64 (≈ 65.8 µM)	–	–	–	–	–	–	–	–
